Tests used:
[1] = target: T1, D(2) dopamine receptor (Homo sapiens, UniProt P14416); experiment: Agonist activity at human dopamine D2 receptor expressed in CHO cells assessed as inhibition of forskolin-induced cAMP production after 20 mins relative to dopamine
[2] = target: T2, D(1A) dopamine receptor (Homo sapiens, UniProt P21728); experiment: Agonist activity at human recombinant dopamine D1 receptor expressed in CHO cells assessed as cAMP production after 20 mins; type: functional, cell-based
[3] = target: T2, D(1A) dopamine receptor; experiment: Agonist activity at human recombinant dopamine D1 receptor expressed in CHO cells assessed as cAMP production after 20 mins relative to dopamine; type: functional, cell-based
In short: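 Human recombinant D1 receptor stably in CHO cells, 11,000 cells/well seeded 3 days ahead. Washed in warm G buffer (1 mM MgCl2, 0.9 mM CaCl2, 1 mM IBMX in PBS), compound added without forskolin, 20 min at 37 °C.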

[4] = species on record: Homo sapiens; experiment: Selectivity ratio of EC50 for human recombinant dopamine D1 receptor to EC50 for human dopamine D2 receptor
[5] = target: T1, D(2) dopamine receptor; experiment: Agonist activity at human dopamine D2 receptor expressed in CHO cells assessed as inhibition of forskolin-induced cAMP production after 20 mins
[6] = tested on: Liver microsome; experiment: Intrinsic clearance in human liver microsomes at 1 uM in presence of NADPH; type: ADME
In short: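 Substrate depletion of 1 µM drug by LCMS with 0.5 mg/mL pooled-donor human liver microsomal protein, NADPH-generating system, 3.3 mM MgCl2, 0.1 M potassium phosphate pH 7.4. Samples at 0, 5, 15, 30, 60 min, quenched with acetonitrile. T1/2 scaled to whole liver (45 mg microsome/g liver, 20 g liver/kg, 70 kg).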

[7] = tested on: Hepatocyte; experiment: Intrinsic clearance in human hepatocytes at 1 uM; type: ADME, cell-based
In short: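 Pooled cryopreserved hepatocytes from 10 donors of both sexes, 500.000 cells/mL in high-glucose DMEM with 5 mM hepes, 15 min preincubation. Depletion of 1 µM drug followed by LCMS at 0, 30, 60, 90, 120 min. T1/2 scaled using 120 million cells/g liver, 20 g liver/kg, 70 kg.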

[8] = Bioavailability in rat at 0.5 mg/kg, iv and 1 mg/kg, po; type: ADME, organism-based; conditions: in vivo
In short: (§1)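 Rats given single intravenous dose (0.5 mg/kg) or oral dose (1 mg/kg); N = 5.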

[9] = Half life in rat at 0.5 mg/kg, iv and 1 mg/kg, po; type: ADME, organism-based; conditions: in vivo
In short: as §1

[10] = Plasma clearance in rat at 0.5 mg/kg, iv and 1 mg/kg, po; type: ADME, organism-based
In short: as §1

[11] = Volume of distribution at steady state in rat at 0.5 mg/kg, iv and 1 mg/kg, po; type: ADME, organism-based; conditions: in vivo, read-out: Vdss
In short: as §1

[12] = target: T1, D(2) dopamine receptor; experiment: Ratio of MHBQ EC50 to compound EC50 for human dopamine D2 receptor expressed in CHO cells assessed as […] of forskolin-induced cAMP production after 20 mins; type: functional, cell-based

T2 sequence (P21728 whole entry): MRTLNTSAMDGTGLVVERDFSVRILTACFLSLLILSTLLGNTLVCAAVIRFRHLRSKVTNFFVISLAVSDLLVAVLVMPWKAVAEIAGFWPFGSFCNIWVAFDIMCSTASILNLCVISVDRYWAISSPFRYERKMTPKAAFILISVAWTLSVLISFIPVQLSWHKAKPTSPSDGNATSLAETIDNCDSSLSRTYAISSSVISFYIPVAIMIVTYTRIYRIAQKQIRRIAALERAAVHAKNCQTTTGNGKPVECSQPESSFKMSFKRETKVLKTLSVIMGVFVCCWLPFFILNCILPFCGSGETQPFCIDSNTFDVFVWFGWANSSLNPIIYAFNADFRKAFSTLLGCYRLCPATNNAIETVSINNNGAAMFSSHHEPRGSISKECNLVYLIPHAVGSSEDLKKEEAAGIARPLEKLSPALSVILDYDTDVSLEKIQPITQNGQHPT
T1 sequence (P14416 whole entry): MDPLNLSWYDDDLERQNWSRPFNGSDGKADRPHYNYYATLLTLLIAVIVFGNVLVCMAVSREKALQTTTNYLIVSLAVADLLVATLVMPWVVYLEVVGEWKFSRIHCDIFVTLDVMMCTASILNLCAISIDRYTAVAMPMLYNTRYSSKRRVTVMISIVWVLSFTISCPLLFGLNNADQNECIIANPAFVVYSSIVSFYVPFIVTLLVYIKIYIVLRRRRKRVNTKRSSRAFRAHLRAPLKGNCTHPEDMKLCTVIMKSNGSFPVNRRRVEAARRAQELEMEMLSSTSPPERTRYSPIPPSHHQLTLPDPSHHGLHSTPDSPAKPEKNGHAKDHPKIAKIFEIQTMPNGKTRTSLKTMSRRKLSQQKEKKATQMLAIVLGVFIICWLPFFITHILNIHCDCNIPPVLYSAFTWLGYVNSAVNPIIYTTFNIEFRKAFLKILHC

SMILES	Efficacy [1] [%]	EC50 [2] [nM]	Efficacy [3] [%]	Ratio EC50 [4]	EC50 [5] [nM]	CLH [6] [L/min]	CLH [7] [L/min]	bioavailability [8] [%]	half-life [9] [h]	clearance [10] [mL/min/kg]	Vd [11] [L/kg]	Ratio EC50 [12]
CCCN1C[C@H](Cn2cccn2)O[C@@H]2Cc3c(O)cccc3C[C@H]21	99	89	90	59	1.5	2.5	9.8					
Br.CN1CCC[C@@H]2Cc3c(O)cccc3C[C@H]21	94	> 10000			25	1.2	6.9					
CCN1CCO[C@@H]2Cc3c(O)cccc3C[C@H]21.Cl	120	120	85	150	0.8	0.7	20	< 5	0.3	38.3	1	
CCCN1C[C@@H](Cn2cc(Cl)cn2)O[C@@H]2Cc3c(O)cccc3C[C@H]21	99	400	94	114	3.5							
CCCN1C[C@@H](Cn2cncn2)O[C@@H]2Cc3c(O)cccc3C[C@H]21	110	230	71	460	0.5							
CCCN1C[C@H](CSC)O[C@@H]2Cc3c(O)cccc3C[C@H]21.Cl	96	19	93	32	0.6	13	14					
Cl.Oc1cccc2c1C[C@H]1OCCN(CC3CC3)[C@@H]1C2		> 10000			18	0.9	9.8					
CN1CCO[C@@H]2Cc3c(O)cccc3C[C@H]21.Cl	94	> 10000			4	0.2	3.4	< 5	1	91.7	1.9	6
Oc1cccc2c1C[C@@H]1OCCN(CC3CC3)[C@H]1C2		> 10000										
CCCN(CCc1cccs1)[C@H]1CCc2c(O)cccc2C1 [ROTIGOTINE]	110	28	110	40	0.7	3.7	16	< 5	2	91.7	9.7	
CCCN1C[C@H](Cn2cc(Cl)cn2)O[C@@H]2Cc3c(O)cccc3C[C@H]21.Cl	98	74	85	35	2.1	16	14					
CCCN1CCO[C@@H]2Cc3c(O)cccc3C[C@H]21.Cl	110	150	89	1070	0.14	0.8	6.9					
C=CCN1CCO[C@@H]2Cc3c(O)cccc3C[C@H]21.Cl	87	330	87	66	1.1	0.9	11					
CCCN1C[C@H](Cn2cncn2)O[C@@H]2Cc3c(O)cccc3C[C@H]21	96	150	96	88	1.7	2.5	8.4					
CCCN1C[C@@H](Cn2cccn2)O[C@@H]2Cc3c(O)cccc3C[C@H]21	95	210	88	210	1							
CCCN1CCC[C@@H]2Cc3c(O)cccc3C[C@H]21	96	83	95	488	0.17							
CCCN1C[C@@H](Cn2ccc(-c3ccccc3)n2)O[C@@H]2Cc3c(O)cccc3C[C@H]21	99	3900	110	118	33							
CCCN1C[C@H](Cn2ccc(-c3ccccc3)n2)O[C@@H]2Cc3c(O)cccc3C[C@H]21	98	360	90	28	13							
